Structures are written as SMILES. Some results are limits rather than exact numbers.

This passage reports GI50, Activity and solubility results from ChEMBL document CHEMBL1649398, “Synthesis and evaluation of tumor cell growth inhibition of methyl 3-amino-6-[(hetero)arylethynyl]thieno[3,2-b]pyridine-2-carboxylates. Structure-activity relationships, effects on the cell cycle and apoptosis” (Eur J Med Chem, 2011).

For one data set, the system named is MCF7. The experiment in a line: Growth inhibition of human MCF7 cells after 48 hrs by SRB assay. In kind it is functional. The note with it: MCF7, 48 h. In outline: (§1)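 Adherent cells kept in RPMI-1640 with 5% heat-inactivated FBS, 2 mM glutamine and antibiotics at 37 °C, 5% CO₂. Plated at 1.5 ×10⁵ cells/mL (MCF-7) or 0.75 ×10⁵ cells/mL (A375-C5, NCI-H460) and grown 24 h. […] TCA fixation, SRB stain, absorbance 492 nm. GI₅₀ is 50% inhibition of net growth; mean ± SEM, three experiments in duplicate.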
On the technique in general: The SRB assay estimates cell density from bound dye.

The nature of data set [1]: Growth inhibition of human A375-C5 cells after 48 hrs by SRB assay. In kind it is functional. The note with it: A375-C5, 48 h. In outline: as §1
Data set [2] deals with NCI-H460. Kind of data set: Growth inhibition of human NCI-H460 cells after 48 hrs by SRB assay. In kind it is functional. The note with it: NCI-H460, 48 h. In outline: as §1
The test system of data set [3] is NCI-H460. The experiment in a line: Cell cycle arrest in human NCI-H460 cells assessed as accumulation at G0/G1 phase at GI50 after 48 hrs by flow cytometry. In kind it is functional. (In general: A flow cytometer gives signals particle by particle.)
The subject of data set [4] is NCI-H460. Kind of data set: Cell cycle arrest in human NCI-H460 cells assessed as accumulation at S phase at GI50 after 48 hrs by flow cytometry. In kind it is functional.
For data set [5], the system named is NCI-H460. The experiment in a line: Cell cycle arrest in human NCI-H460 cells assessed as accumulation at G2/M phase at GI50 after 48 hrs by flow cytometry. In kind it is functional.
The subject of data set [6] is NCI-H460. The experiment in a line: Induction of apoptosis in human NCI-H460 cells at GI50 after 48 hrs by V-FITC/propidium iodide staining-based flow cytometry. In kind it is functional.
A short description of data set [7]: Solubility of the compound in DMSO at 150 uM. In kind it is physicochemical.

For the compound `COC(=O)c1sc2cc(C#Cc3cccnc3)cnc2c1N`, the GI50 (with MCF7; in data set [1]; in the data set with NCI-H460 [2]) was > 150 µM in each case.

As for `COC(=O)c1sc2cc(C#Cc3ccsc3)cnc2c1N`, the GI50 (as a rule, the concentration giving 50% growth inhibition) with MCF7 stood at 27.7 µM; in data set [1], 29.6 µM; in the data set on NCI-H460 [2] it was 24.8 µM.

On to `COC(=O)c1sc2cc(C#Cc3ccccc3)cnc2c1N`, for which the GI50 (with MCF7; in data set [1]; in the data set with NCI-H460 [2]) was > 150 µM each time.

Take `COC(=O)c1sc2cc(C#Cc3ccccc3OC)cnc2c1N`: the GI50 (in the data set with MCF7; in data set [1]; with NCI-H460 [2]) was > 47.3 µM in each case.

For the compound `COC(=O)c1sc2cc(C#Cc3cccc(OC)c3)cnc2c1N`, the GI50 in the data set with MCF7 is 33.4 µM; in data set [1], > 75 µM; in the data set with NCI-H460 [2] it was 49 µM.

On to `COC(=O)c1sc2cc(C#Cc3ccc(OC)cc3)cnc2c1N`, for which the GI50 in the data set with MCF7 was 0.46 µM; in data set [1] it was > 37.5 µM; in the data set with NCI-H460 [2], 0.32 µM. Further, the Activity is listed as 59.7% in the data set with NCI-H460 [3], 22% in the data set on NCI-H460 [4], 18.3% in the data set with NCI-H460 [5] and 18.7% in the data set on NCI-H460 [6].

For `COC(=O)c1sc2cc(C#Cc3ccccc3N)cnc2c1N`, the GI50 in the data set on MCF7 stood at 4.1 µM; in data set [1], 3.1 µM; with NCI-H460 [2], 5.7 µM. Besides, the Activity in the data set with NCI-H460 [3] was 54.7%; with NCI-H460 [4] it was 23.1%; with NCI-H460 [5], 24.6%; in the data set with NCI-H460 [6], 25.3%.

On to `COC(=O)c1sc2cc(C#Cc3cccc(N)c3)cnc2c1N`, for which the GI50 in the data set with MCF7 came to 10.8 µM; in data set [1], 11.6 µM; in the data set on NCI-H460 [2], 11.5 µM.

Consider `COC(=O)c1sc2cc(C#Cc3ccc(N)cc3)cnc2c1N`, for which the GI50 in the data set on MCF7 was found to be 2.6 µM; in data set [1], 4.8 µM; in the data set with NCI-H460 [2], 8.9 µM. The Activity was found to be 68% in the data set on NCI-H460 [3], 18.6% with NCI-H460 [4], 13.4% with NCI-H460 [5] and 17% in the data set with NCI-H460 [6].

Regarding `COC(=O)c1sc2cc(C#Cc3ccc(N(C)C)cc3)cnc2c1N`, the GI50 in the data set with MCF7 was 20.6 µM; in data set [1], 17.7 µM; in the data set with NCI-H460 [2], 16.6 µM.

As for `COC(=O)c1sc2cc(C#Cc3ccccc3F)cnc2c1N`, the GI50 (in the data set with MCF7; in data set [1]; in the data set on NCI-H460 [2]) was > 150 µM each time.

In the case of `COC(=O)c1sc2cc(C#Cc3ccc(F)cc3)cnc2c1N`, the values for the GI50 (with MCF7; in data set [1]; in the data set with NCI-H460 [2]) were 29 µM, 48.4 µM and 24 µM, respectively.

In the case of `COC(=O)c1sc2cc(C#Cc3ccccn3)cnc2c1N`, the GI50 in the data set with MCF7 is 37.4 µM; in data set [1] it was 13.9 µM; with NCI-H460 [2] it was 34.9 µM.

On to `C[S+](C)[O-]` [DIMETHYL SULFOXIDE], for which the Activity in the data set with NCI-H460 [3] is 55.1%; in the data set with NCI-H460 [4], 28.8%; in the data set with NCI-H460 [5], 16.1%; with NCI-H460 [6], 12.2%.

Take `COc1cccc2c1C(=O)c1c(O)c3c(c(O)c1C2=O)C[C@@](O)(C(=O)CO)C[C@@H]3O[C@H]1C[C@H](N)[C@H](O)[C@H](C)O1` [DOXORUBICIN]: the solubility entry in data set [7] was “Insoluble”.
